Results of several laboratories.
Lines come from different studies, so protocols differ.
Action: inhibitor
MAPK14: Mitogen-activated protein kinase 14 (MAPK14, Homo sapiens, UniProt Q16539)

With `CNC(=O)c1cc(Oc2ccc(NC(=O)Nc3ccc(Cl)c(C(F)(F)F)c3)cc2)ccn1` the inhibition was -9% (MAPK14; enzyme activity; 0.3 µM).
With `COc1cc2ncnc(Nc3ccc(Oc4ccccc4)c(C)c3C)c2cc1OC` the inhibition was -3% (MAPK14; enzyme activity; 1 µM).
`COc1cccc2c(NCc3ccccc3)nc(-n3c(N)nc4ccccc43)nc12` has an inhibition of 16.5% (MAPK14; target engagement in cells; chemoproteomics; 20 mM).
For `CN1CC(Oc2cnc(C#N)cc2-c2ccn3nc(NC(=O)C4CC4)cc3c2)C1`, the inhibition was -19% (MAPK14; enzyme activity; 1 µM).
The inhibition of `COc1cc2ncnc(Nc3ccc(Oc4ccccc4)cc3C)c2cc1OC` is reported as 3% (MAPK14; enzyme activity; 1 µM).
`CCCCNc1ncc2c(-c3ccc(F)cc3)nn(C[C@H]3CC[C@H](N)CC3)c2n1` has an inhibition of 60.6% (MAPK14; target engagement in cells; chemoproteomics; 20 mM).
`CN(c1ncccc1CNc1nc(Nc2ccc3c(c2)CC(=O)N3)ncc1C(F)(F)F)S(C)(=O)=O` gave an inhibition of 0% (MAPK14; enzyme activity; 1 µM).
`CNc1cc(Oc2cc(C(=O)Nc3cc(N4CCN(C)CC4)cc(C(F)(F)F)c3)ccc2C)ncn1` has an inhibition of -29% (MAPK14; target engagement in cells; chemoproteomics; Huh-7; 1 µM).
With `Cc1ccc(Nc2nccc(N(C)c3ccc4c(C)n(C)nc4c3)n2)cc1S(N)(=O)=O` the inhibition was 13% (Mitogen-activated protein kinase 14 (MAPK14, Homo sapiens, UniProt Q16539, T106M); enzyme activity; 10 µM).
`CN(C)C1CCN(CC#Cc2nn(C3CCCC3)c3nc(NCc4ccccc4)ncc23)C1` (stereo not drawn) has an inhibition of 3% (MAPK14; enzyme activity; FRET; 1 µM).
With `CC/C(=N\NC(=O)NCc1cccc(O)c1)c1ccc(O)c(C)c1O` the inhibition was -2.8% (MAPK14; enzyme activity; 0.1 µM).
`CS(=O)(=O)Nc1cccc(-c2csc(NC(=O)CSc3nc4nccnc4c(=O)n3CCc3ccccc3)n2)c1` has an inhibition of -1% (MAPK14; enzyme activity; 10 µM).
`CCCS(=O)(=O)Nc1ccc(F)c(C(=O)c2c[nH]c3ncc(-c4ccc(Cl)cc4)cc23)c1F` has an inhibition of less than 10% (MAPK14; enzyme activity; 1 µM).
For `CCN(CC)CCNC(=O)c1c(C)[nH]c(/C=C2\C(=O)Nc3ccc(F)cc32)c1C`, the inhibition was -1% (MAPK14; enzyme activity; 10 µM).
The inhibition of `O=C(CSc1nc2nccnc2c(=O)n1CCc1ccccc1)Nc1nccs1` is reported as 3% (MAPK14; enzyme activity; 10 µM).
